# According to ChEMBL document CHEMBL5120949, “Optimization of Covalent MKK7 Inhibitors via Crude Nanomole-Scale Libraries” (J Med Chem, 2022):
# How the values were obtained:
# [1] = molecular target: T1, Dual specificity mitogen-activated protein kinase kinase 7 (Homo sapiens) (UniProt O14733); assay: Inhibition of N-terminal 6XHis-tagged recombinant MKK7 (117 to 423 residues) in human U2OS cells assessed as reduction in JNK phosphorylation level at 13.8 uM incubated for 2 hrs by ICW detection method relative to control; type: cell-based
# T1 sequence (whole entry): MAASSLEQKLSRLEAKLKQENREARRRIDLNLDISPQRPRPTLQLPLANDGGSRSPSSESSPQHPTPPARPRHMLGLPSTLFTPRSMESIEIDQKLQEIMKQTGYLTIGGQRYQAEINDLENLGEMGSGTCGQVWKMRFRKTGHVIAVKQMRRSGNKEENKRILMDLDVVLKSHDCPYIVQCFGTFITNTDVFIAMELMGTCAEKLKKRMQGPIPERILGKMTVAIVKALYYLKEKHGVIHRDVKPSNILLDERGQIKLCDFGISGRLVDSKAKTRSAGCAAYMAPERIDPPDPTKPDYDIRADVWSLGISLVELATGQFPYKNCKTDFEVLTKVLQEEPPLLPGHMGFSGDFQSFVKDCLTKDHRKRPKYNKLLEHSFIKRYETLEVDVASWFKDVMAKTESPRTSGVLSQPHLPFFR
# In short: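 U2OS cells plated on fibronectin-coated 384-well plates, 24 h. Crude CuAAC reaction mixtures diluted in PBS and given to cells at 13.89 μM final for 2 h. 0.2 M sorbitol added 40 min before fixation. Cells fixed, permeabilized and immunostained for phospho-JNK T183/Y185. The 800 nm signal was normalized to CellTag700 and compared with control wells.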
# [2] = molecular target: T1, Dual specificity mitogen-activated protein kinase kinase 7 (Homo sapiens); assay: Binding affinity to N-terminal 6XHis-tagged recombinant MKK7 (117 to 423 residues) (unknown origin) assessed as protein labelling at 2 uM measured for 10 mins by LC/MS analysis relative to control
# [3] = molecular target: T2, Dual specificity mitogen-activated protein kinase kinase 7 (Homo sapiens, UniProt O14733); assay: Inhibition of N-terminal 6XHis-tagged recombinant MKK7 (117 to 423 residues) in human U2OS assessed as reduction in c-Jun phosphorylation level incubated for 80 mins by Western blot analysis; type: cell-based
# T2 sequence (O14733 whole entry): T1 sequence (whole entry)
# In short: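 U2OS cells in six-well plates, media changed, then exposed to compound in 0.1% DMSO for 80 min. Sorbitol added to 0.2 M for 40 min. Lysates (35 μg protein) run on western blot against p-c-Jun (Ser63), with GAPDH as loading control. Bands quantified and EC50 taken from a sigmoidal dose–response fit with top fixed at 1 and bottom at 0.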
# [4] = Kinetic solubility of compound
# [5] = Metabolic stability in human liver microsomes assessed as intrinsic clearance measured after 60 mins
# [6] = Stability of the compound in human plasma assessed as parent compound remaining; type: ADME, cell-free
# [7] = Apparent permeability across apical to basolateral side in human Caco2 cells; details: Caco-2
inhibition [1],Activity [2],SMILES,also measured
65%,> 70%,C=CC(=O)N1CCC[C@@H](n2nc(-c3cn(C[C@H](O)c4ccc(Br)cc4)nn3)c3c(N)ncnc32)C1,
65%,> 70%,C=CC(=O)N1CCC[C@@H](n2nc(-c3cn(-c4ccc(OC)cc4)nn3)c3c(N)ncnc32)C1,
65%,> 70%,C=CC(=O)N1CCC[C@@H](n2nc(-c3cn(-c4ccc(Br)cc4)nn3)c3c(N)ncnc32)C1,
65%,> 70%,C=CC(=O)N1CCC[C@@H](n2nc(-c3cn(CC(F)(F)c4ccc(Cl)cc4)nn3)c3c(N)ncnc32)C1,
,> 70%,C=CC(=O)Nc1cc(C(=O)NCc2cn(-c3ccc(F)c(Cl)c3)nn2)cc(-c2n[nH]c3ccccc23)c1,
65%,> 70%,C=CC(=O)N1CCC[C@@H](n2nc(-c3cn(-c4ccc(Cl)cc4O)nn3)c3c(N)ncnc32)C1,
,2%,C#CCNC(=O)c1cc(NC(=O)C=C)cc(-c2n[nH]c3ccccc23)c1,
65%,> 70%,C=CC(=O)N1CCC[C@@H](n2nc(-c3cn(-c4ccc(CO)c(F)c4)nn3)c3c(N)ncnc32)C1,
65%,> 70%,C=CC(=O)N1CCC[C@@H](n2nc(-c3cn(CCc4ccccc4)nn3)c3c(N)ncnc32)C1,
65%,> 70%,C=CC(=O)N1CCC[C@@H](n2nc(-c3cn(-c4cc(Br)ccc4O)nn3)c3c(N)ncnc32)C1,EC50 [3]: > 900 nM
65%,> 70%,C=CC(=O)N1CCC[C@@H](n2nc(-c3cn(-c4ccc(C(=O)OC)cc4)nn3)c3c(N)ncnc32)C1,
65%,,C=CC(=O)N1CCC[C@@H](n2nc(-c3cn(CC(F)(F)c4ccccc4)nn3)c3c(N)ncnc32)C1,
65%,,C=CC(=O)N1CCC[C@@H](n2nc(-c3cn(-c4ccc(C(C)=O)cc4)nn3)c3c(N)ncnc32)C1,solubility kinetic [4]: 8 µM; microsomal CLint at 1 h [5]: 154 µL/min/mg; Stability [6]: 70%; Papp A→B [7]: 20 ×10⁻⁶ cm/s
65%,> 70%,C#Cc1nn([C@@H]2CCCN(C(=O)C=C)C2)c2ncnc(N)c12,
,> 70%,C=CC(=O)Nc1cc(C(=O)NCc2cn(-c3ccccc3C)nn2)cc(-c2n[nH]c3ccccc23)c1,EC50 [3]: < 3000 nM
,> 70%,C=CC(=O)Nc1cc(C(=O)NCc2cn([C@@H]3CCCC[C@H]3OC)nn2)cc(-c2n[nH]c3ccccc23)c1 (racemic),
,> 70%,C=CC(=O)Nc1cc(C(=O)NCc2cn(C3CCC3)nn2)cc(-c2n[nH]c3ccccc23)c1,
